Assay results reported in ChEMBL document CHEMBL1149757, “Synthesis and antimalarial activity of new analogues of amodiaquine” (Eur J Med Chem, 2008).
The source made the active and inactive calls. The calls are words filed in the database; no cut-off is given here.

Legend:
Plasmodium berghei [1] = experiment: Antimalarial activity in Plasmodium berghei ANKA 65 infected Swiss CD1 mice (Mus musculus) as reduced parasitaemia at 10 mg/kg initial oral dose and further intraperitoneal dose after 4 days; assay type: functional; parameters: scale not given: the % may be the effect or the level left
[2] = Selectivity index, ratio of CC50 for human MRC5 cells to IC50 for Plasmodium falciparum K1; assay type: functional
Outline: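 Ratio of MRC-5 CC50 to P. falciparum K1 IC50. CC50: 7-day MTT assay at 540 nm, from two experiments. IC50: asynchronous cultures (0.5% parasitaemia, 1% haematocrit) exposed to drug for 24 h at 37 °C, then [³H]hypoxanthine added for a further 24 h. Incorporation compared with drug-free controls; mean of independent experiments.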

[3] = Cytotoxicity against human […] cells after 7 days by MTT assay; assay type: cell-based
Outline: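 MRC-5 human embryonic lung cells seeded at 5000 per well. After 24 h, cells were washed and given two-fold drug dilutions (32 to 1.6) in RPMI + 5% FCS, with final DMSO below 0.5%. Incubated 7 days at 37 °C in 5% CO₂. MTT read-out as % reduction of 540 nm absorbance versus untreated cultures. CC50 from two experiments.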

[4] = Inhibition of haem polymerization after 24 hrs; assay type: functional
Outline: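 Lipid-induced β-hematin formation: hemin in 25 mM NaOH mixed with a 1-monooleoylglycerol suspension in 90 mM sodium acetate, pH 5. Drug added from DMSO stock; controls received equal DMSO. Incubated 24 h at 37 °C, in duplicate. Samples centrifuged at 4 °C, and the pellet washed repeatedly with 10 mM sodium phosphate pH 7.4 containing 2.5% SDS.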

Plasmodium berghei [5] = experiment: Antimalarial activity as increased MST in Plasmodium berghei ANKA 65 infected Swiss CD1 at 10 mg/kg initial oral followed by intraperitoneal dose after 4 days; assay type: functional, organism-based; parameters: dose 10 mg/kg
Plasmodium falciparum [6] = experiment: Antimalarial activity against chloroquine-resistant Plasmodium falciparum FcB1R after 24 hrs by semiautomated micro dilution assay; assay type: functional, organism-based
Outline: (§1)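 Asynchronous P. falciparum cultures on human erythrocytes (0.5% parasitaemia, 1% final haematocrit) were exposed to serially diluted drug for 24 h at 37 °C. [³H]hypoxanthine was then added for a further 24 h. Cells were freeze-thawed, harvested onto glass-fibre filters and scintillation-counted against a drug-free control on the same plate. IC50 was read from concentration-response curves (mean ± SD, independent experiments). DMSO was ≤0.1%.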

Plasmodium falciparum [7] = experiment: Antimalarial activity against chloroquine-resistant Plasmodium falciparum K1 after 24 hrs by semiautomated micro dilution assay; assay type: functional, organism-based; conditions: K1, 24 h; outline: as §1
Plasmodium falciparum [8] = experiment: Antimalarial activity against chloroquine-sensitive Plasmodium falciparum Thai after 24 hrs by semiautomated micro dilution assay
Plasmodium berghei [9] = experiment: Antimalarial activity as reduced parasitaemia in Plasmodium berghei ANKA 65 infected Swiss CD1 mice (Mus musculus) at 40 mg/kg initial oral followed by intraperitoneal dose after 4 days; assay type: functional; parameters: scale not given: the % may be the effect or the level left
Outline: (§2)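 P. berghei ANKA 65 in 4-week-old female Swiss CD-1 mice (20–25 g), infected ip with about 10⁷ parasitized erythrocytes from a donor. Treatment at 40 mg/kg in 100% DMSO: first dose oral at infection, then ip on the following four days. Three mice per group, with three DMSO-dosed infected controls. Parasite reduction read on day 4; survival compared with untreated controls.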

Plasmodium berghei [10] = experiment: Antimalarial activity as increased MST in Plasmodium berghei ANKA 65 infected Swiss CD1 mice (Mus musculus) at 40 mg/kg initial oral followed by intraperitoneal dose after 4 days; assay type: functional, organism-based; parameters: dose 40 mg/kg; outline: as §2
Plasmodium berghei [11] = experiment: Antimalarial activity as increased MST in Plasmodium berghei ANKA 65 infected Swiss CD1 mice (Mus musculus) at 20 mg/kg initial oral followed by intraperitoneal dose after 4 days; assay type: functional
Plasmodium berghei [12] = experiment: Antimalarial activity as reduced parasitaemia in Plasmodium berghei ANKA 65 infected Swiss CD1 mice (Mus musculus) at 20 mg/kg initial oral followed by intraperitoneal dose after 4 days; assay type: functional; parameters: scale not given: the % may be the effect or the level left

| SMILES | Activity (Plasmodium berghei [1]) [%] | Ratio CC50/IC50 [2] | CC50 at 168 h [3] [nM] | IC50 [4] [nM] | Activity (Plasmodium berghei [5]) | IC50 (Plasmodium falciparum [6]) [nM] | IC50 (Plasmodium falciparum [7]) [nM] | IC50 (Plasmodium falciparum [8]) [nM] | Activity (Plasmodium berghei [9]) [%] | Activity (Plasmodium berghei [10]) | Activity (Plasmodium berghei [11]) [%] | Activity (Plasmodium berghei [12]) [%] |
| --- | --- | --- | --- | --- | --- | --- | --- | --- | --- | --- | --- | --- |
| CCN(CC)Cc1cc(Nc2ccnc3cc(Cl)ccc23)ccc1O.Cl | 100 | 1276 | 12000 | 48000 | Active | – | – | – | – | – | – | – |
| CCN(CC)CCCC(C)Nc1ccnc2cc(Cl)ccc12 (stereo not drawn) [CHLOROQUINE] | 100 | – | > 32000 | 70000 | Active | – | – | – | – | – | – | – |
| CCN(CC)Cc1cccc(Nc2ccnc3cc(Cl)ccc23)c1 | – | 731 | 12500 | – | – | 15.8 | 17.1 | 13.2 | – | – | – | – |
| CCN(CC)Cc1cc(N)cc(Nc2ccnc3cc(Cl)ccc23)c1 | – | 774 | > 25000 | 153000 | – | 18.1 | 32.3 | 16.3 | 100 | Active | 63 | 96 |
| CCN(CC)Cc1ccc(Nc2ccnc3cc(Cl)ccc23)cc1O [ISOQUINE] | – | 1096 | 8000 | – | – | 5.4 | 7.3 | 4.3 | – | – | – | – |
| CCN(CC)Cc1cccc(Nc2ccnc3cc(Cl)ccc23)c1O | – | >95 | > 25000 | – | – | 95.2 | 262 | 104 | – | – | – | – |
| CCN(CC)Cc1cc(NCCN2CCCCC2)cc(Nc2ccnc3cc(Cl)ccc23)c1 | – | 152 | 4000 | – | – | 19.1 | 26.5 | 15.6 | – | – | – | – |
| CCN(CC)Cc1ccc(O)c(Nc2ccnc3cc(Cl)ccc23)c1 | – | 583 | 19000 | – | – | – | 32.6 | 15.2 | – | – | – | – |
| CCN(CC)Cc1cc(O)cc(Nc2ccnc3cc(Cl)ccc23)c1 | – | >584 | > 25000 | – | – | 35.2 | 42.8 | 25.3 | – | – | – | – |
